{"data": "Published values pooled from the literature", "ABHD6": "Monoacylglycerol lipase ABHD6 (ABHD6, Homo sapiens, UniProt Q9BV23)", "DRD4": "D(4) dopamine receptor (DRD4, Homo sapiens, UniProt P21917)", "Signal transducer and activator of transcription 6 SH2": "Signal transducer and activator of transcription 6, SH2 (Homo sapiens, UniProt P42226)", "Oprm1": "Mu-type opioid receptor (Oprm1, Rattus norvegicus, UniProt P33535)"}
{"SMILES": "CN(C(=O)Oc1nsnc1N1CCCCC1)c1cccc(-c2ccccc2)c1", "target": "ABHD6", "assay": "enzyme activity, inhibitor, fluorescence", "conditions": "lysate", "IC50 [µM]": 0.91}
{"SMILES": "C[C@H](N)Cn1ncc2ccc3c(c21)CCCO3", "target": "5-hydroxytryptamine receptor 5A (HTR5A, Homo sapiens, UniProt P47898)", "assay": "ligand displacement, radioligand", "IC50 [µM]": 10.8}
{"SMILES": "COc1ccccc1OCCNCC(O)COc1cccc2[nH]c3ccccc3c12 (centres unmarked)", "target": "DRD4", "assay": "ligand displacement, radioligand", "IC50 [µM]": 0.02}
{"SMILES": "CN(C(=O)Oc1nsnc1N1CCCCC1)c1ccc(Cl)cc1", "target": "ABHD6", "assay": "enzyme activity, inhibitor, fluorescence", "conditions": "lysate", "IC50 [µM]": 0.407}
{"SMILES": "C=CCOC(Cn1ccnc1)c1ccc(Cl)cc1Cl (centres unmarked)", "target": "Pleiotropic ABC efflux transporter of multiple drugs (PDR5, Saccharomyces cerevisiae S288c, UniProt P33302)", "assay": "transporter uptake, inhibitor", "IC50 [µM]": "60 to 70"}
{"SMILES": "O=P(O)(O)Oc1ccccc1OP(=O)(O)O", "target": "Signal transducer and activator of transcription 6 SH2", "assay": "ligand displacement, FP", "IC50 [µM]": 36}
{"SMILES": "CC(=O)c1c(O)c(C)c(O)c(Cc2c(O)c3c(c(C(=O)/C=C/c4ccccc4)c2O)OC(C)(C)C=C3)c1O", "target": "Protein-glutamine gamma-glutamyltransferase (TGM2, Homo sapiens, UniProt P21980)", "assay": "enzyme activity, inhibitor", "IC50 [µM]": "> 50"}
{"SMILES": "COc1cc2c(cc1OC)C(=O)C(CC1CCN(Cc3ccccc3)CC1)C2 (centres unmarked)", "target": "DRD4", "assay": "ligand displacement, radioligand", "IC50 [µM]": 0.824}
{"SMILES": "C[C@@H](NC(=O)[C@@H](N)Cc1ccc(O)cc1)C(=O)NCCC(=O)N[C@@H](Cc1ccccc1)C(=O)NNC(=O)[C@H](Cc1ccccc1)NC(=O)CCNC(=O)[C@@H](C)NC(=O)[C@@H](N)Cc1ccc(O)cc1", "target": "Oprm1", "assay": "ligand displacement, radioligand", "IC50 [µM]": 0.38}
{"SMILES": "CCN(CC)Cc1cc(Nc2ccnc3cc(Cl)ccc23)ccc1O", "target": "Genome polyprotein, protease (Dengue virus type 2, UniProt P14340)", "assay": "enzyme activity, inhibitor", "IC50 [µM]": "≥ 250"}
{"SMILES": "CN(C(=O)Oc1nsnc1N1CCCCC1)c1ccc(F)cc1", "target": "ABHD6", "assay": "enzyme activity, inhibitor, fluorescence", "conditions": "lysate", "IC50 [µM]": 0.078}
{"SMILES": "O=C(COc1ccc2cc(C(=O)Nc3ccccc3)ccc2c1)NCc1ccc(OP(=O)(O)O)c(OP(=O)(O)O)c1", "target": "Signal transducer and activator of transcription 6 SH2", "assay": "ligand displacement, FP", "IC50 [µM]": 7.17}
{"SMILES": "COc1cccc(N(C)C(=O)Oc2nsnc2N2CCCCC2)c1", "target": "ABHD6", "assay": "enzyme activity, inhibitor, fluorescence", "conditions": "lysate", "IC50 [µM]": 0.195}
{"SMILES": "C[C@@H](NC(=O)[C@@H](N)Cc1ccc(O)cc1)C(=O)NCC(=O)N[C@H](CC(=O)NNC(=O)C[C@H](Cc1ccccc1)NC(=O)CNC(=O)[C@@H](C)NC(=O)[C@@H](N)Cc1ccc(O)cc1)Cc1ccccc1", "target": "Oprm1", "assay": "ligand displacement, radioligand", "IC50 [µM]": 0.00229}
